From ChEMBL document CHEMBL4130542, “Daedophamide, a Cytotoxic Cyclodepsipeptide from a Daedalopelta sp. Sponge Collected in Indonesia” (2017)

Tests used:
Format in all cases: functional
PSN1 = experiment: Cytotoxicity against human PSN1 cells after 48 hrs by sulforhodamine B assay; conditions: PSN1, 48 h; for CC50: read-out: LC50 (the source's name)
Outline: (§1)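 Human carcinoma lines (A-549 lung, MDA-MB-231 breast adenocarcinoma, HT-29 colorectal, PSN-1 pancreas). Cell survival estimated with the NCI algorithm. Three dose-response parameters derived: GI50 (50% growth inhibition vs control cells), TGI (total growth inhibition vs control) and LC50 (50% cell death vs control). GI50 calculated by a literature procedure.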

HT-29 = experiment: Cytotoxicity against human HT-29 cells after 48 hrs by sulforhodamine B assay; conditions: HT-29, 48 h; for CC50: read-out: LC50 (the source's name); outline: as §1
MDA-MB-231 = experiment: Cytotoxicity against human MDA-MB-231 cells after 48 hrs by sulforhodamine B assay; conditions: MDA-MB-231, 48 h; for CC50: read-out: LC50 (the source's name); outline: as §1
A549 = experiment: Cytotoxicity against human A549 cells after 48 hrs by sulforhodamine B assay; conditions: A549, 48 h; for CC50: read-out: LC50 (the source's name); outline: as §1

Molecule `COc1cccc2c1C(=O)c1c(O)c3c(c(O)c1C2=O)C[C@@](O)(C(=O)CO)C[C@@H]3O[C@H]1C[C@H](N)[C@H](O)[C@H](C)O1` [DOXORUBICIN] has a GI50 (PSN1) of 200 nM, a TGI (PSN1) of 500 nM and a CC50 (PSN1) of 3100 nM. It also gave a GI50 (HT-29) of 300 nM, a TGI (HT-29) of 900 nM and a CC50 (HT-29) of over 17200 nM. The GI50 (MDA-MB-231) was 200 nM, the TGI (MDA-MB-231) was 500 nM and the CC50 (MDA-MB-231) was 2400 nM. It also gave a GI50 (A549) of 200 nM, a TGI (A549) of 900 nM and a CC50 (A549) of over 17200 nM.
In the case of `CO[C@H](C)[C@@H]1NC(=O)[C@H](CCC(N)=O)N(C)C(=O)[C@H](CC(C)C)NC(=O)[C@@H](CCCNC(=N)N)NC(=O)[C@@H](CO)NC(=O)[C@H](NC(=O)[C@@H](NC(=O)[C@H](O)[C@H](O)[C@H](CCCNC(=N)N)NC(=O)[C@@H](C)NC(=O)[C@H](C)[C@H](O)[C@H](C)C[C@H](C)CC(C)C)[C@@H](C)[C@@H](C)C(N)=O)[C@@H](C)OC(=O)[C@@H]2CCCCN2C(=O)[C@@H](CC(=O)O)NC1=O`, the GI50 (PSN1) is reported as 200 nM, the TGI (PSN1) is reported as 300 nM and the CC50 (PSN1) is reported as 600 nM. The GI50 (HT-29) was 600 nM, the TGI (HT-29) was 800 nM and the CC50 (HT-29) was 1300 nM. For the same molecule, the GI50 (MDA-MB-231) was 300 nM, the TGI (MDA-MB-231) was 600 nM and the CC50 (MDA-MB-231) was 900 nM. For the same molecule, the GI50 (A549) was 400 nM, the TGI (A549) was 500 nM and the CC50 (A549) was 700 nM.
